A selection: hits, their analogues and other compounds. The true share with any hit is near 2.2%.
thrombin 1536 = inhibitors of human thrombin. inhibition, % at 5 µM. alpha-thrombin, Boc-VPR-AMC fluorogenic substrate cleavage. P00734. AID 1046. hit rate 0.26% among 220,000;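 active = inhibition at or above 40%; inactive = inhibition below 40%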
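System – human alpha-thrombin · Medium – pH 7.5 Tris (50 mM) with NaCl 150 mM, Tween 20 0.05% · Compound – single-point dosing at 5 µM, 0.2% DMSO · Incubation – enzyme reaction carried out at room temperature · Technique – fluorescence of released AMC, ex 355 nm, em 460 nm · Read-out basis – % inhibition of thrombin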
Wee1 degr inh = inhibitors of human Wee1 degradation; HeLa Luc-Wee1K328M stability, luciferase luminescence; 100% = proteasome inhibitor MG132 effect; reporter increase, % at 5 µM; hit rate 1.2% among 220,000;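 active = activation above the mean of all tested compounds plus 3 SD, set per screening run, cut at about 8.8% in these data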;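 note: cells exposed to compound for 20 h before luminescence read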
FXIIa inh = factor XIIa (human) inhibition | hit rate 0.3% among 220,000 | purified FXIIa, Boc-QGR-AMC fluorogenic substrate, 2 h | P00748 | inhibition, % at 5 µM; in the data active = inhibition above about 40%
Target sequence (P00748 20-372 limits assumed): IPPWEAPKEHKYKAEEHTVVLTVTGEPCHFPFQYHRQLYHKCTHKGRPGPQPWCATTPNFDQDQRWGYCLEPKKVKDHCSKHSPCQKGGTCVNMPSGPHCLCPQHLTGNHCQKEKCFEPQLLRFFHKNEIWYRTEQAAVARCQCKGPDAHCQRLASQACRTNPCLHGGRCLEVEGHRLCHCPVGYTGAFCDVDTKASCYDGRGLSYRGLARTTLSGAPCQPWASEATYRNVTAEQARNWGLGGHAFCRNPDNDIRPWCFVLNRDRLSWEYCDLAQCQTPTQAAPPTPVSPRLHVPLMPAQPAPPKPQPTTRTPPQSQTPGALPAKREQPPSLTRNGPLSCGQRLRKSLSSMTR
Target sequence (P00748 373-615 limits assumed): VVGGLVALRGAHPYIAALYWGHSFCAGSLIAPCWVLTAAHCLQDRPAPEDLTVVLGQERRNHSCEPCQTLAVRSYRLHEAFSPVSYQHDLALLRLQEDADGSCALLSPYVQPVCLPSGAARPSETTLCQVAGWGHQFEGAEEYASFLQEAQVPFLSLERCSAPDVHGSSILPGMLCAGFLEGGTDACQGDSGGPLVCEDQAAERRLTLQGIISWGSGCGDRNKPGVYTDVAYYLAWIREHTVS
FXIa inh = blocks human coagulation factor XIa protease activity; purified FXIa, Boc-Glu-Ala-Arg-AMC fluorogenic substrate; inhibition, % at 5 µM; hit rate 0.14% among 220,000;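 active = inhibition of at least 40%; inactive = inhibition below 40%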;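 note: fluorescence of freed AMC excited at 355 nm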
hK5 inh = inhibitors of human kallikrein 5; Q9Y337; recombinant hK5, fluorogenic AMC substrate cleavage; inhibition, % at 5 µM; hit rate 0.59% among 210,000; AID 873;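 active = inhibition of 40% or more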
Hits are given with their value; 0 = inactive; - = no result given.

SMILES	thrombin 1536	Wee1 degr inh	FXIIa inh	FXIa inh	hK5 inh
COc1ccc2c(c1OC)C(=O)N(c1ccc(C)cc1)C2	0	0	0	0	0
COc1ccc(NS(=O)(=O)c2ccc(N3CCCC3)c(NC(=S)Nc3ccc(SC(F)F)cc3)c2)cc1	0	9.3	0	0	0
CC(C)C(C)(C#N)NC(=O)CSc1nc(C2CCCCC2)n(-c2ccccc2)n1 (stereo not given)	0	0	0	0	0
CCN(CC)CCCOC(=O)C1(c2ccccc2)CCCC1	0	0	0	0	0
CC1(C)CC(=O)C2=C(C1)Nc1ncnn1C2c1cccs1 (stereo not given)	-	0	0	0	0
O=C(Nc1c(C(=O)O)oc2ccc(Br)cc12)c1ccccc1	0	13	0	0	0
CC1(C)NC(=O)N(CC(=O)OCC(=O)Nc2cccc(S(N)(=O)=O)c2)C1=O	0	0	0	0	0
O=C(COS(=O)c1ccccc1)Nc1cc(Cl)ccc1N1CCOCC1 (stereo not given)	0	9.0	0	0	0
CC(C)CCN1CCN(Cc2cnc(N3CCCC3)s2)CC1CCO (stereo not given)	0	0	0	0	-
O=C1NC(=Nc2ccc(Cl)cc2)SC1Cc1cc(Cl)ccc1Cl (stereo not given)	0	9.0	0	0	0
COc1ccc(/C=C/C(=O)c2cc3c(cc2N)OCO3)cc1	0	0	0	0	0
O=C(Nc1nc(-c2ccccn2)cs1)C1CC1	0	0	0	0	0
Cn1cccc1CC(=O)N/N=C/c1cccc2ccccc12	0	0	0	0	0
Cn1c(=O)c2c(nc(OCc3ccc4c(c3)OCO4)n2Cc2ccccc2Cl)n(C)c1=O	0	9.2	0	0	0
CCOc1cc(NC(=S)NCCCN2CCOCC2)c(OCC)cc1NC(=O)c1ccc(C)cc1	0	0	52	0	41
CC(C)CCNC(=O)NC(=O)CSc1nnc(-c2ccccc2F)n1N	0	0	0	0	76
CCC(C)NC(=O)CC(c1ccccc1)c1cc(C)ccc1O (stereo not given)	0	0	0	0	0
Brc1cc2c(cc1/C=N/Nc1nc(N3CCCCC3)nc(N3CCCCC3)n1)OCO2	0	14	0	0	0
O=C1CSC(c2ccccn2)N1c1ccc(F)cc1F (stereo not given)	0	9.9	0	0	-
CN(C)/N=C/C=C1\CCC/C(=C\c2ccc(F)c(F)c2)C1=O	0	10	0	0	0
O=S(=O)(c1cccc2nsnc12)N1CCN(C/C=C\c2ccccc2)CC1	0	0	0	0	0
CCOC(=O)CCNC(=O)N1CCCC(CNS(=O)(=O)c2cccs2)C1 (stereo not given)	41.0	0	0	0	0
COc1cc([N+](=O)[O-])ccc1NC(=O)NCc1ccco1	0	0	0	0	-
O=C(Nc1ccc(C2SCCS2)cc1)c1ccccc1	0	10	0	0	0
CC(C)(CO)Nc1nc(Cl)nc(NC2CCCCC2)n1	0	0	0	0	0
SMILES	thrombin 1536	Wee1 degr inh	FXIIa inh	FXIa inh	hK5 inh
O=C(Nc1ccccc1)C1Cc2ccccc2CN1C(=O)c1ccco1 (stereo not given)	0	0	0	0	0
CN1CCC(N(C)C(=O)CCc2nc3ccccc3n2-c2ccccc2)CC1	0	0	0	0	0
Cn1c(=O)c2c(nc(NCc3ccc4c(c3)OCO4)n2Cc2ccccc2Cl)n(C)c1=O	0	0	0	0	0
Cc1ccc(C(=O)NC(=S)Nc2ccc(S(=O)(=O)N(C)c3ccccc3)cc2)cc1	0	0	0	0	0
O=C(c1ccc(Br)o1)N1CCCc2ccccc21	0	0	0	0	0
COC(=O)c1cccc(NC(=O)Nc2ccc(Cl)cc2Cl)c1	0	0	0	0	42
O=C(Nc1ccc2c(c1)OCCO2)c1ccco1	0	0	0	0	0
Cc1ccc(S(=O)(=O)Nc2ccc(N(C)S(=O)(=O)c3ccc(C)cc3)cc2)cc1	0	10.2	0	0	0
CC(C)COP(=O)(OCC(C)C)C(O)c1ccc(N(C)C)cc1 (stereo not given)	0	0	0	0	0
CS(=O)(=O)c1cnc2c(S(=O)(=O)c3ccccc3)cnn2c1N	0	8.8	0	0	0
COc1ccc(/C=C2/SC(=S)N(n3c(C)ccc3C)C2=O)cc1	0	0	83.7	0	0
CNC(=O)Nc1ccc(C2SCCS2)cc1	0	0	0	0	0
CC(C)(C)C(=O)CNCC(=O)C(C)(C)C	0	0	0	0	0
CCN(C(=O)CSc1nc2ccccc2c(=O)n1CCOC)C1CCS(=O)(=O)C1 (stereo not given)	0	0	0	0	0
Cc1cc(C)cc(NC(=O)C(=S)NCc2ccccc2)c1	0	0	0	0	-
Cc1cccc(N2CCN(C3=NC(=O)C(=C4CCCCC4)S3)CC2)c1	0	0	0	0	120
CCc1ccc(/C=C2/SC(N3CCOCC3)=NC2=O)cc1	0	0	0	0	0
CN(C)S(=O)(=O)c1ccc(NC(=O)COC(=O)CC2CC3CCC2C3)cc1 (stereo not given)	0	0	0	0	0
CCOc1cc(/C=N/n2cnnc2)cc(Br)c1O	0	0	43	0	0
CN1CCN(Cc2cccc(Oc3ccc(Cl)cc3)c2)CC1	0	10.2	0	0	0
Cc1ccc(CCNC(=O)C2CCCN(C(=O)c3cc4sccc4n3C)C2)cc1 (stereo not given)	0	0	0	0	47
CCOC(=O)CSc1n[nH]c(NC(=O)CC)n1	0	10.2	0	0	-
COc1ccc(NC(=O)CSc2nc3ccccc3c(=O)n2CCCN2CCCCC2)c(OC)c1	0	0	0	0	48.7
CCOC(=O)c1sc(NC(=S)NC(=O)C23CC4CC(CC(C4)C2)C3)cc1C	0	9.4	0	0	0
CCCCNC(=O)Nc1ccc(C2SCCS2)cc1	0	0	0	0	60
SMILES	thrombin 1536	Wee1 degr inh	FXIIa inh	FXIa inh	hK5 inh
COc1cc(/C=N/n2cnnc2)ccc1OC(=O)c1cccnc1	0	0	42	0	0
COCC(=O)OCC(=O)Nc1cc(C)c(C)cc1[N+](=O)[O-]	0	17	0	0	0
COCCCNC(=S)Nc1cccc2ncccc12	0	9.2	0	0	0
CCOCc1c(C(=O)NC2CCCCCC2)oc2ccccc12	0	0	0	0	0
CNC(=O)c1ccccc1-c1cn(C)c2ccccc2c1=O	0	0	0	0	0
CCOC(=O)c1cncc(O)c1	0	0	0	0	0
O=C(CCc1nnc(CCCc2ccccc2)o1)NCCN1CCOC1=O	0	0	0	0	0
Cc1cccc(Nc2sc(C(=O)c3cc4cc(Cl)ccc4o3)c(N)c2C#N)c1	0	0	0	0	0
COCCNC(=O)C(c1ccc(C)o1)N(C(=O)c1snc(C(N)=O)c1N)c1ccc(C)c(C)c1 (stereo not given)	0	0	0	0	44
O=C(NCCc1cccs1)C12CN(Cc3ccccc3)CC1C(c1cccc([N+](=O)[O-])c1)=NO2 (stereo not given)	0	0	0	0	0
O=C(NCCNc1ccc([N+](=O)[O-])cc1)c1cccc(Br)c1	0	9.4	0	0	0
